# Organism: Ovis aries
# Assay: Inhibition of sheep brain tubulin assembly at 100 uM by DAPI staining-based fluorescence assay
# In short: (§1)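 Tubulin from sheep brain, purified by two assembly–disassembly cycles, at about 2–3 mg/mL in 0.1 M MES, 0.5 mM MgCl2, 1 mM EGTA, 1 mM GTP, pH 6.6. Assembly followed by DAPI fluorescence at 37 °C. Single-point inhibition tested at 100 µM. IC50 is the concentration halving the assembly rate relative to no compound, mean of two experiments, with reference inhibitors run the same day.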
row,inhibition,Compound
1,3%,COc1ccc(C(=O)c2ccc(OC)c(NC(C)=O)c2OC)cc1F
2,93%,COc1ccc(C(=O)c2cc(F)c(F)c(OC)c2F)c(O)c1O
3,46%,COc1ccc(C(=O)c2cc(F)c(F)c(OC)c2F)cc1OC(=O)CCl

row,Compound,inhibition
1,COc1cc([C@@H]2c3cc4c(cc3C[C@H]3COC(=O)[C@@H]32)OCO4)cc(OC)c1OC [DESOXYPODOPHYLLOTOXIN],100%

# System: not listed separately
# Assay: Inhibition of sheep brain tubulin assembly by DAPI staining-based fluorescence assay
# Design: species or system Ovis aries
# In short: as §1
row,IC50,Compound
1,2000 nM,COc1ccc(C(=O)c2cc(OC)c(OC)c(OC)c2N)cc1F
2,29200 nM,COc1ccc(C(=O)c2cc(F)c(F)c(OC)c2F)c(O)c1O

row,Compound,IC50
1,COc1cc([C@@H]2c3cc4c(cc3C[C@H]3COC(=O)[C@@H]32)OCO4)cc(OC)c1OC [DESOXYPODOPHYLLOTOXIN],1760 nM

# — ChEMBL document CHEMBL2384929, “Synthesis and biological evaluation of fluoro analogues of antimitotic phenstatin” (Bioorg Med Chem, 2013)
